From the array DNA melting data of Ke et al. (doi:10.1101/2024.01.08.574731)

How the values were obtained:
[1] = folding enthalpy; higher = less favourable; fluorescence melt of hairpins on a sequencing array, two-state fit; conditions: sodium 0.088 M
How it was run: (§1)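 Folding enthalpy and melting temperature come from bootstrapped two-state fits to Cy3 fluorescence of library hairpins carrying annealed Cy3 and quencher oligos on a sequenced MiSeq flow cell. Imaging was done in 50 mM Na-HEPES pH 8.0, 25 mM NaCl, stepping by 2.5 °C up to 60 °C, and signals were normalised to pre-quench Cy3 and to control constructs. Results of four replicates were combined by inverse variance, and fitted temperatures were raised by 9.35 °C to match UV melts.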

[2] = melting temperature; fluorescence melt of hairpins on a sequencing array, two-state fit, raised by 9.35 °C to match UV melts; conditions: sodium 0.088 M
How it was run: as §1

| Sequence | folding enthalpy [1] [kcal/mol] | Tm [2] [°C] |
| --- | --- | --- |
| GGAATTGCGAAAGCATCC (((..(((....)))))) | -9.07 | 30.3 |
| GCCACCGAAAGGTAGGC ((((((....))).))) | -32.2 | 62.7 |
| GACCCGGGAAACCGAGTC (((.(((....))).))) | -32.8 | 45.3 |
| GATCTACACGTAGATC ((((((....)))))) | -35.6 | 50.5 |
| GGTGTCGGAAACGACGTC (..((((....))))..) | -12.3 | 36.8 |
| GCCTGGCGAAAGCGATGC ((.(.((....)).).)) | -6.61 | 37 |
| GAGAGAGGAAACCCTCTC (((((.(....).))))) | -20.2 | 42.5 |
| GCGAAGCGAAAGCGTGGC ((.(.((....)).).)) | -10.5 | 47.3 |
| GCTAAGCGAAAGCGCAGC (((..((....))..))) | -30.2 | 66.5 |
| GTGACCGCGAAAGCGCAC (((..(((....)))))) | -8.65 | 40.3 |
| GATCAGGAGCTGATC ((((((...)))))) | -32.3 | 46.5 |
| GACCTTGGAAACAAAGTC (((.(((....))).))) | -20.3 | 26 |
| GCTTAGCGAAAGCTGAGC (((.(((....))).))) | -45.6 | 57.6 |
| GCCGATCGAAAGATTGGC (((.(((....))).))) | -45.5 | 61.1 |
| GCTACGCGAAAGCACAGC (((..((....))..))) | -21.2 | 46.5 |
| CGACCACGGAAACGTTCG (((..(((....)))))) | -12.3 | 30.5 |
| GGTCATCGAAAGATAACC (((.(((....))).))) | -26.8 | 39.4 |
| CGAAGACGGAAACGTTCG (((..(((....)))))) | -13.8 | 39 |
| GCGAGGGGAAACCCTCAC (.(((((....))))).) | -13.7 | 45.2 |
| GCGCGATCGAAAGATCGC (((..(((....)))))) | -6.32 | 60.6 |
| GAGGAGGGAAACCTTCTC (((.(((....))).))) | -27.3 | 42.7 |
| CGGCCGGAAACGGGACCG ((((((....)))..))) | -25.5 | 47.8 |
| GATTGCGAAAGCAGCATC ((((((....)))..))) | -9.21 | 24.1 |

| Sequence | folding enthalpy [1] [kcal/mol] | Tm [2] [°C] |
| --- | --- | --- |
| GCATCGGGAAACCGGTGC (((.(((....))).))) | -44.5 | 59.1 |
| GATCGCGCGGCGATC ((((((...)))))) | -34.6 | 68.5 |
| GGTGTCGAAAGACGCACC ((((((....)))..))) | -13.6 | 42.4 |
| GGCATGGCGAAAGCCGCC (((..(((....)))))) | -16 | 59.4 |
| GGTGGACGAAAGTCTACC (((.(((....))).))) | -41.5 | 59 |
| GGTACACGAAAGTGAACC (((.(((....))).))) | -36.8 | 53.9 |
| GCTGGGTCGAAAGACAGC (((..(((....)))))) | -19.9 | 46 |
| GGGACGGGAAACCATCCC ((((.((....)).)))) | -31.6 | 44.7 |
| GGGGTCGAAAGACACCCC ((((((....)))..))) | -12.6 | 61.8 |
| GCCTATGGAAACATAGGC (((((((....))))))) | -33.8 | 66 |
| GGCACCGAAAGGTTCGCC ((((((....)))..))) | -20 | 47.7 |
| GGTGCCGAAAGGCCAACC ((((((....)))..))) | -12.7 | 44.1 |
| GTGTCCCCGAAAGGGCAC (((..(((....)))))) | -21.4 | 49.6 |
| GACCTTGGAAACAAGATC ((.((((....)))).)) | -21 | 30.6 |
| GCTTAAGCGAAAGCTAGC (((..(((....)))))) | -17.6 | 40.5 |
| GATCAGAGAGCTGATC ((((((....)))))) | -31 | 46.2 |
| GCAAGGCGAAAGCGGTGC (((..((....))..))) | -21.2 | 47.1 |
| GATCTCCCAGAGATC ((((((...)))))) | -40 | 53.5 |
| GGTGGTACGAAAGTAACC (((..(((....)))))) | -19 | 43.8 |
| GATCGGCGGTCCGATC ((((((....)))))) | -43.3 | 55.5 |
| GATCTTGACGAAGATC ((((((....)))))) | -26.5 | 46.1 |
| GTCGTCCGAAAGGAGGAC (((.(((....))).))) | -40.2 | 62 |
| GCGAGGGGAAACCCCCAC (.(.(((....))).).) | -10.9 | 28.6 |

| Sequence | folding enthalpy [1] [kcal/mol] | Tm [2] [°C] |
| --- | --- | --- |
| GCGTTACGAAAGTAGCGC (((.(((....))).))) | -39.7 | 64.4 |
| GGTCAGGGAAACCCAACC (((..((....))..))) | -9.32 | 29 |
| GGGACTGGAAACGGTTCC ((.((.(....).)).)) | -18.9 | 42 |
| GCGTGCCCGAAAGGGCGC (((..(((....)))))) | -7.85 | 55.5 |
| GTAGAGCGAAAGCTGTAC (((.(((....))).))) | -25.2 | 50.9 |
| GATCGCCAATGCGATC ((((((....)))))) | -38.1 | 65.3 |
| GCTACGGGAAACTGTGGC ((.((.(....).)).)) | -30.7 | 41.1 |
| GTCGATGCGAAAGCAGAC (((..(((....)))))) | -16.1 | 46 |
| GGACCACGAAAGTGATCC (((.(((....))).))) | -29.1 | 51.5 |
| GCATACGAAAGTACTTGC ((((((....)))..))) | -11.7 | 30.8 |
| GCGAACTTCGC ((((...)))) | -17.3 | 48.5 |
| GCGTGTACACGC ((((....)))) | -28.5 | 67.6 |
| CGTTCGGAAACGACAACG ((((((....)))..))) | -15.2 | 34.4 |
| GATCGTATCTACGATC ((((((....)))))) | -37.9 | 57.6 |
| GTGGTTGGAAACAATCAC (((.(((....))).))) | -36.6 | 47.7 |
| GAACTCGCGAAAGCGTTC (((..(((....)))))) | -12.5 | 27.4 |
| GCTTTACCGAAAGGTAGC (((..(((....)))))) | -13 | 37.7 |
| GCTAACGAAAGTTAAGC ((((((....))).))) | -27.1 | 46.2 |
| GATCTCCCTCGAGATC ((((((....)))))) | -41.1 | 51.7 |
| GTGCTACGAAAGTACCAC (((.(((....))).))) | -26 | 37.8 |
| GTATGTGGAAACACATAC (((((((....))))))) | -42.4 | 56 |
| GTATGACGAAAGTCTTAC (((.(((....))).))) | -24.7 | 47.2 |
| GAGGACGGAAACGTCCCC (.(((((....))))).) | -10.4 | 42.3 |

| Sequence | folding enthalpy [1] [kcal/mol] | Tm [2] [°C] |
| --- | --- | --- |
| GCACCAGGAAACTGGCAC (..((((....))))..) | -11.6 | 23.9 |
| GTTGGCACGAAAGTGAAC (((..(((....)))))) | -20.6 | 38.8 |
| GTTGCCGAAAGGCTAAAC ((((((....)))..))) | -9.35 | 34.5 |
| GCCGATACGAAAGTAGGC (((..(((....)))))) | -33 | 49.3 |
| GATACACCGAAAGGTATC (((..(((....)))))) | -13.2 | 30.3 |
| GAGACCGGAAACGGCCTC (((.(((....))).))) | -28.1 | 50.8 |
| GCAGGGTCGAAAGACTGC (((..(((....)))))) | -23.4 | 45.8 |
| GATCGGTCTCCGATC ((((((...)))))) | -43.1 | 57.4 |
| GATCCCACCTGGGATC ((((((....)))))) | -35.6 | 60.1 |
| GCCTAGAAATAGGC (((((....))))) | -29.2 | 49.8 |
| GTTCAAGGAAACTTGAAC (((((((....))))))) | -46.1 | 53.9 |
| GTGGGACGAAAGTCACAC (((.(((....))).))) | -29.6 | 68.9 |
| CGAAACCGGAAACGGTCG (((..(((....)))))) | -14.9 | 43.8 |
| GATCCACAACTGGATC ((((((....)))))) | -34.5 | 47 |
| GTACGGCGAAAGCCTTAC (((.(((....))).))) | -19.3 | 43.2 |
| GCGTTCGAAAGAATCCGC ((((((....)))..))) | -22 | 35.3 |
| GATCTTTGGTAAGATC ((((((....)))))) | -30.8 | 42.5 |
| GTCTGGGGAAACTCGGAC (((.(.(....).).))) | -28.8 | 37.1 |
| GCTCACGAAAGTGTCAGC ((((((....)))..))) | -17.4 | 37.4 |
| GTTAACGCGAAAGCGAAC (((..(((....)))))) | -8.96 | 32.9 |
| GAGGGAGGAAACTCTCTC (((.(((....))).))) | -24.6 | 44.2 |
| GGTTATGGAAACATGACC (((.(((....))).))) | -33.2 | 45.4 |
| GTGCTCGAAAGAGTACAC ((((((....)))..))) | -14.3 | 49.7 |
